Test results published in ChEMBL document CHEMBL3407460, “Synthesis of novel thiazole-based 8,9-dihydro-7H-pyrimido[4,5-b][1,4]diazepines as potential antitumor and antifungal agents” (2015).

Legend:
Type in all cases: functional
SNB-75 = assay: Antitumor activity against human SNB75 cells after 48 hrs by Sulforhodamine B assay; conditions: SNB-75, 48 h
In short: (§1)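 NCI 60-cell-line screen. Secondary five-dose test at 100, 10, 1.0, 0.1 and 0.01 µM with continuous drug exposure for 48 h. Cell growth was estimated by sulforhodamine B protein staining. […] LC50 was also reported.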

MCF7 = assay: Antitumor activity against human MCF7 cells after 48 hrs by Sulforhodamine B assay; conditions: MCF7, 48 h; in short: as §1
[1] = Antitumor activity against human LOXIMVI cells after 48 hrs by Sulforhodamine B assay; conditions: LOX IMVI; in short: as §1
SK-MEL-2 = assay: Antitumor activity against human SK-MEL-2 cells after 48 hrs by Sulforhodamine B assay; conditions: SK-MEL-2, 48 h; in short: as §1
[2] = Antitumor activity against human PC3 cells after 48 hrs by Sulforhodamine B assay; conditions: PC-3, 48 h; in short: as §1
DU-145 = assay: Antitumor activity against human DU145 cells after 48 hrs by Sulforhodamine B assay; conditions: DU-145, 48 h; in short: as §1
SK-MEL-28 = assay: Antitumor activity against human SK-MEL-28 cells after 48 hrs by Sulforhodamine B assay; conditions: SK-MEL-28, 48 h; in short: as §1
MDA-MB-435 = assay: Antitumor activity against human MDA-MB-435 cells after 48 hrs by Sulforhodamine B assay; conditions: MDA-MB-435, 48 h; in short: as §1
[3] = Antitumor activity against human BT549 cells after 48 hrs by Sulforhodamine B assay; conditions: BT-549, 48 h; in short: as §1
SF-268 = assay: Antitumor activity against human SF268 cells after 48 hrs by Sulforhodamine B assay; conditions: SF-268, 48 h; in short: as §1
IGROV-1 = assay: Antitumor activity against human IGROV1 cells after 48 hrs by Sulforhodamine B assay; conditions: IGROV-1, 48 h; in short: as §1
[4] = Antitumor activity against human Hs 578T cells after 48 hrs by Sulforhodamine B assay; in short: as §1
[5] = Antitumor activity against human UACC257 cells after 48 hrs by Sulforhodamine B assay; conditions: UACC-257, 48 h; in short: as §1
NCI-H460 = assay: Antitumor activity against human NCI-H460 cells after 48 hrs by Sulforhodamine B assay; conditions: NCI-H460, 48 h; in short: as §1
A549 = assay: Antitumor activity against human A549 cells after 48 hrs by Sulforhodamine B assay; conditions: A549, 48 h; in short: as §1
[6] = Antitumor activity against human MOLT4 cells after 48 hrs by Sulforhodamine B assay; conditions: MOLT-4, 48 h; in short: as §1
T47D = assay: Antitumor activity against human T47D cells after 48 hrs by Sulforhodamine B assay; in short: as §1
NCI-H23 = assay: Antitumor activity against human NCI-H23 cells after 48 hrs by Sulforhodamine B assay; conditions: NCI-H23, 48 h; in short: as §1
[7] = Antitumor activity against human OVCAR8 cells after 48 hrs by Sulforhodamine B assay; conditions: OVCAR-8, 48 h; in short: as §1
CCRF-CEM = assay: Antitumor activity against human CCRF-CEM cells after 48 hrs by Sulforhodamine B assay; in short: as §1
[8] = Antitumor activity against human COLO205 cells after 48 hrs by Sulforhodamine B assay; conditions: COLO 205, 48 h; in short: as §1
[9] = Antitumor activity against human HCT15 cells after 48 hrs by Sulforhodamine B assay; conditions: HCT-15, 48 h; in short: as §1
MDA-MB-231 = assay: Antitumor activity against human MDA-MB-231 cells after 48 hrs by Sulforhodamine B assay; conditions: MDA-MB-231, 48 h; in short: as §1
[10] = Antitumor activity against human NCI-ADR-RES cells after 48 hrs by Sulforhodamine B assay; in short: as §1
SNB-19 = assay: Antitumor activity against human SNB19 cells after 48 hrs by Sulforhodamine B assay; conditions: SNB-19, 48 h; in short: as §1
MDA-MB-468 = assay: Antitumor activity against human MDA-MB-468 cells after 48 hrs by Sulforhodamine B assay; conditions: MDA-MB-468, 48 h; in short: as §1
KM12 = assay: Antitumor activity against human KM12 cells after 48 hrs by Sulforhodamine B assay; conditions: KM12, 48 h; in short: as §1
SW-620 = assay: Antitumor activity against human SW620 cells after 48 hrs by Sulforhodamine B assay; conditions: SW-620, 48 h; in short: as §1
[11] = Antitumor activity against human SF295 cells after 48 hrs by Sulforhodamine B assay; conditions: SF-295, 48 h; in short: as §1
K562 = assay: Antitumor activity against human K562 cells after 48 hrs by Sulforhodamine B assay; conditions: K562, 48 h; in short: as §1
NCI-H226 = assay: Antitumor activity against human NCI-H226 cells after 48 hrs by Sulforhodamine B assay; conditions: NCI-H226, 48 h; in short: as §1
Malme-3M = assay: Antitumor activity against human MALME-3M cells after 48 hrs by Sulforhodamine B assay; in short: as §1
[12] = Antitumor activity against human RPMI8226 cells after 48 hrs by Sulforhodamine B assay; conditions: RPMI-8226, 48 h; in short: as §1
[13] = Antitumor activity against human OVCAR3 cells after 48 hrs by Sulforhodamine B assay; conditions: OVCAR-3, 48 h; in short: as §1
HOP-62 = assay: Antitumor activity against human HOP62 cells after 48 hrs by Sulforhodamine B assay; conditions: HOP-62, 48 h; in short: as §1
[14] = Antitumor activity against human HCT116 cells after 48 hrs by Sulforhodamine B assay; conditions: HCT-116, 48 h; in short: as §1
M14 = assay: Antitumor activity against human M14 cells after 48 hrs by Sulforhodamine B assay; conditions: M14, 48 h; in short: as §1
NCI-H522 = assay: Antitumor activity against human NCI-H522 cells after 48 hrs by Sulforhodamine B assay; conditions: NCI-H522, 48 h; in short: as §1
[15] = Antitumor activity against human SF539 cells after 48 hrs by Sulforhodamine B assay; conditions: SF-539, 48 h; in short: as §1
[16] = read-out: LC50 (the source's name)

Question: With `Nc1ncnc2c1N=C(c1ccc3c(c1)OCO3)CC(c1sc(Cl)nc1Cl)N2` (stereo not drawn) as the molecule, how does the GI50 (SNB-75) read?
Answer: 1.39 µM

Question: And the LC50 (concentration killing 50% of cells) (SNB-75)?
Answer: 61.4 µM

Question: What about the GI50 (MCF7) of the same molecule?
Answer: 2.81 µM

Question: What about the CC50 (MCF7; [16]) of the same molecule?
Answer: > 100 µM

Question: And the GI50 [1]?
Answer: 7.02 µM

Question: What about the CC50 [1, 16] of the same molecule?
Answer: 75.6 µM

Question: What about the GI50 (SK-MEL-2) of the same molecule?
Answer: 5.19 µM

Question: And the LC50 (SK-MEL-2)?
Answer: 48.6 µM

Question: And the GI50 [2]?
Answer: 5.15 µM

Question: And the CC50 [2, 16]?
Answer: > 100 µM

Question: And the GI50 (DU-145)?
Answer: 8.45 µM

Question: What about the CC50 (DU-145; [16]) of the same molecule?
Answer: > 100 µM

Question: And the GI50 (SK-MEL-28)?
Answer: 7.63 µM

Question: And the LC50 (SK-MEL-28)?
Answer: 91.6 µM

Question: And the GI50 (MDA-MB-435)?
Answer: 0.35 µM

Question: What about the CC50 (MDA-MB-435; [16]) of the same molecule?
Answer: 48.4 µM

Question: And the GI50 [3]?
Answer: 3.79 µM

Question: And the CC50 [3, 16]?
Answer: 53.9 µM

Question: And the GI50 (SF-268)?
Answer: 9.84 µM

Question: What about the CC50 (SF-268; [16]) of the same molecule?
Answer: 92.2 µM

Question: What about the GI50 (IGROV-1) of the same molecule?
Answer: 10.4 µM

Question: What about the CC50 (IGROV-1; [16]) of the same molecule?
Answer: > 100 µM

Question: What about the GI50 [4] of the same molecule?
Answer: 2.35 µM

Question: What about the CC50 [4, 16] of the same molecule?
Answer: > 100 µM

Question: And the GI50 [5]?
Answer: 14.6 µM

Question: And the CC50 [5, 16]?
Answer: > 100 µM

Question: What about the GI50 (NCI-H460) of the same molecule?
Answer: 3.99 µM

Question: And the LC50 (NCI-H460)?
Answer: > 100 µM

Question: What about the GI50 (A549) of the same molecule?
Answer: 6.47 µM

Question: What about the CC50 (A549; [16]) of the same molecule?
Answer: > 100 µM

Question: And the GI50 [6]?
Answer: 5.91 µM

Question: And the LC50 [6]?
Answer: > 100 µM

Question: What about the GI50 (T47D) of the same molecule?
Answer: 5.36 µM

Question: What about the CC50 (T47D; [16]) of the same molecule?
Answer: > 100 µM

Question: What about the GI50 (NCI-H23) of the same molecule?
Answer: 8.87 µM

Question: And the LC50 (NCI-H23)?
Answer: > 100 µM

Question: What about the GI50 [7] of the same molecule?
Answer: 4.86 µM

Question: And the LC50 (concentration killing 50% of cells) [7]?
Answer: > 100 µM

Question: What about the GI50 (CCRF-CEM) of the same molecule?
Answer: 3.02 µM

Question: And the CC50 (CCRF-CEM; [16])?
Answer: > 100 µM

Question: What about the GI50 [8] of the same molecule?
Answer: 3.48 µM

Question: And the CC50 [8, 16]?
Answer: 45.6 µM

Question: And the GI50 [9]?
Answer: 1.07 µM

Question: And the CC50 [9, 16]?
Answer: > 100 µM

Question: And the GI50 (MDA-MB-231)?
Answer: 5.81 µM

Question: What about the LC50 (concentration killing 50% of cells) (MDA-MB-231) of the same molecule?
Answer: 55.7 µM

Question: What about the GI50 [10] of the same molecule?
Answer: 3.55 µM

Question: And the CC50 [10, 16]?
Answer: > 100 µM

Question: What about the GI50 (SNB-19) of the same molecule?
Answer: 4.83 µM

Question: What about the LC50 (SNB-19) of the same molecule?
Answer: > 100 µM

Question: And the GI50 (MDA-MB-468)?
Answer: 1.65 µM

Question: And the LC50 (MDA-MB-468)?
Answer: > 100 µM

Question: What about the GI50 (KM12) of the same molecule?
Answer: 3.93 µM

Question: What about the CC50 (KM12; [16]) of the same molecule?
Answer: 73.6 µM

Question: And the GI50 (SW-620)?
Answer: 2.98 µM

Question: What about the CC50 (SW-620; [16]) of the same molecule?
Answer: > 100 µM

Question: And the GI50 [11]?
Answer: 2.21 µM

Question: And the CC50 [11, 16]?
Answer: 39.8 µM

Question: And the GI50 (K562)?
Answer: 0.54 µM

Question: What about the CC50 (K562; [16]) of the same molecule?
Answer: > 100 µM

Question: And the GI50 (NCI-H226)?
Answer: 17.7 µM

Question: What about the CC50 (NCI-H226; [16]) of the same molecule?
Answer: > 100 µM

Question: What about the GI50 (Malme-3M) of the same molecule?
Answer: 14.3 µM

Question: What about the CC50 (Malme-3M; [16]) of the same molecule?
Answer: 59.2 µM

Question: And the GI50 [12]?
Answer: 4.66 µM

Question: And the LC50 (concentration causing 50% net cell kill) [12]?
Answer: > 100 µM

Question: And the GI50 [13]?
Answer: 3.94 µM

Question: And the CC50 [13, 16]?
Answer: 66.8 µM

Question: What about the GI50 (HOP-62) of the same molecule?
Answer: 5.32 µM

Question: What about the LC50 (concentration giving 50% net cell kill) (HOP-62) of the same molecule?
Answer: 62.6 µM

Question: And the GI50 [14]?
Answer: 3.42 µM

Question: And the CC50 [14, 16]?
Answer: 44.5 µM

Question: What about the GI50 (M14) of the same molecule?
Answer: 2.01 µM

Question: What about the CC50 (M14; [16]) of the same molecule?
Answer: 44.6 µM

Question: What about the GI50 (NCI-H522) of the same molecule?
Answer: 2.51 µM

Question: And the CC50 (NCI-H522; [16])?
Answer: 55.3 µM

Question: And the GI50 [15]?
Answer: 2.22 µM

Question: And the CC50 [15, 16]?
Answer: 33.6 µM
